Source: ChEMBL document CHEMBL1148947, “Prenylated benzophenones and xanthones from Hypericum scabrum” (J Nat Prod, 2004)
≈ marks a conversion by molar mass, not a printed value. Calls of active or inactive are those of the source. The calls are words filed in the database; no cut-off is given here.

What was measured:
MCF7 [1] = experiment: Cytotoxicity against human MCF7 cells after 3 days by SRB assay; type: functional, cell-based; settings: MCF7, 72 h
Outline: (§1)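 Cells kept in RPMI-1640 with 25 mM HEPES, 0.25% sodium bicarbonate, 10% FBS and 100 µg/mL kanamycin. Freshly trypsinized cells seeded at 1500-7500 per well with compound diluted from DMSO stock. After 3 days, attached cells fixed with cold 50% TCA, stained with 0.4% SRB, and bound dye solubilized. Absorbance read at 562 nm. IC50 = 50% reduction relative to untreated cells. Below 50% inhibition at 20 mcg/mL, percent inhibition reported.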

A549 [2] = experiment: Cytotoxicity against human A549 cells after 3 days by SRB assay; type: functional, cell-based; settings: A549, 72 h; outline: as §1
MCF7 [3] = experiment: Cytotoxicity against human MCF7 cells at 20 mcg/mL after 3 days by SRB assay; type: functional; settings: for inhibition at 20 µg/mL: MCF7, 72 h; outline: as §1
A549 [4] = experiment: Cytotoxicity against human A549 cells at 20 mcg/mL after 3 days by SRB assay; type: functional; settings: for inhibition at 20 µg/mL: A549, 72 h; outline: as §1

SMILES | IC50 (MCF7 [1]) [µg/mL] | IC50 (A549 [2]) [µg/mL] | inhibition at 20 µg/mL (MCF7 [3]) [%] | inhibition at 20 µg/mL (A549 [4]) [%] | Activity (MCF7 [3]) | Activity (A549 [4])
CC(C)=CC[C@H]1C[C@]2(CC=C(C)C)C(=O)C(C(=O)c3ccccc3)=C(O)[C@](CC=C(C)C)(C2=O)C1(C)C | 10 (≈ 19.9 µM) | 13.7 (≈ 27.3 µM) | – | – | – | –
O=c1c2cc(O)ccc2oc2cccc(O)c12 | 19.5 (≈ 85.5 µM) | 14.5 (≈ 63.5 µM) | – | – | – | –
O=c1c2ccc(O)c(O)c2oc2cc(O)cc(O)c12 | 9.3 (≈ 35.7 µM) | 10 (≈ 38.4 µM) | – | – | – | –
COc1ccc(O)c2c(=O)c3cc(O)ccc3oc12 | 15.2 (≈ 58.9 µM) | 8.5 (≈ 32.9 µM) | – | – | – | –
O=c1c(-c2c(O)cc(O)c3c(=O)cc(-c4ccc(O)cc4)oc23)c(-c2ccc(O)cc2)oc2cc(O)cc(O)c12 | > 20 | > 20 | 26 | 27 | – | –
CC(C)=CCc1c(O)c(O)cc2oc3cc(O)cc(O)c3c(=O)c12 | 18.4 (≈ 56 µM) | 18.5 (≈ 56.3 µM) | – | – | – | –
O=c1c(O[C@@H]2OC[C@@H](O)[C@@H](O)[C@@H]2O)c(-c2ccc(O)c(O)c2)oc2cc(O)cc(O)c12 | > 20 | > 20 | 17 | 11 | – | –
O=c1c(O[C@@H]2O[C@@H](CO)[C@H](O)[C@H]2O)c(-c2ccc(O)c(O)c2)oc2cc(O)cc(O)c12 | – | – | – | – | inactive | inactive
O=c1c(O[C@@H]2O[C@H](CO)[C@H](O)[C@H](O)[C@H]2O)c(-c2ccc(O)c(O)c2)oc2cc(O)cc(O)c12 | – | – | – | – | inactive | inactive
CC(C)=CCC[C@]1(C)[C@@H](CC=C(C)C)C[C@]2(C)C(=O)[C@@]3(CC=C(C)C)O[C@]2(O)[C@]1(C(=O)C(C)C)C3=O [HYPERIBONE J] | 17.8 (≈ 35.7 µM) | > 20 | – | 49 | – | –
CC(C)=CC[C@@]12C[C@H]3[C@@H](C=C(C)C)[C@@](C(=O)c4ccccc4)(C1=O)C(=O)[C@@](CC=C(C)C)(C2=O)C3(C)C [HYPERIBONE K] | 10 (≈ 20 µM) | 13.7 (≈ 27.4 µM) | – | – | – | –
CC(C)=CC[C@H]1C[C@@]2(CC=C(C)C)C(=O)C(C(=O)c3ccccc3)=C(O)[C@](C)(C2=O)C1(C)C [HYPERIBONE L] | 15 (≈ 33.4 µM) | 9.2 (≈ 20.5 µM) | – | – | – | –
CC(C)(O)C1Cc2c(c(O)cc3oc4cc(O)cc(O)c4c(=O)c23)O1 (centres undefined) [HYPERXANTHONE A] | > 20 | > 20 | 27 | 26 | – | –
C=C(C)C(O)Cc1c(O)c(O)cc2oc3cc(O)cc(O)c3c(=O)c12 (centres undefined) [HYPERXANTHONE C] | 11.2 (≈ 32.5 µM) | 9.3 (≈ 27 µM) | – | – | – | –
C=C(C)C(O)Cc1c(O)ccc2oc3cc(O)cc(O)c3c(=O)c12 (centres undefined) [HYPERXANTHONE D] | > 20 | > 20 | 34 | 43 | – | –
CC1(C)CCc2c(c(O)cc3oc4cc(O)cc(O)c4c(=O)c23)O1 [HYPERXANTHONE E] | 19.3 (≈ 58.8 µM) | 18.5 (≈ 56.3 µM) | – | – | – | –
O=c1cc(-c2ccc(O)c(O)c2)oc2cc(O)cc(O)c12 [LUTEOLIN] | 14.3 (≈ 50 µM) | 12.9 (≈ 45.1 µM) | – | – | – | –
O=c1c(O)c(-c2cc(O)c(O)c(O)c2)oc2cc(O)cc(O)c12 [MYRICETIN] | 4.7 (≈ 14.8 µM) | 14.8 (≈ 46.5 µM) | – | – | – | –
C[C@H]1O[C@@H](Oc2c(-c3cc(O)c(O)c(O)c3)oc3cc(O)cc(O)c3c2=O)[C@@H](O)[C@@H](O)[C@@H]1O [MYRICITRIN] | 11.2 (≈ 24.1 µM) | > 20 | – | 13 | – | –
O=c1c(O)c(-c2ccc(O)c(O)c2)oc2cc(O)cc(O)c12 [QUERCETIN] | 19.5 (≈ 64.5 µM) | > 20 | – | 21 | – | –
C[C@@H]1O[C@@H](Oc2c(-c3ccc(O)c(O)c3)oc3cc(O)cc(O)c3c2=O)[C@H](O)[C@H](O)[C@H]1O [QUERCITRIN] | > 20 | > 20 | 18 | 12 | – | –
CC1(C)C=Cc2c(c(O)cc3oc4cc(O)cc(O)c4c(=O)c23)O1 [TOXYLOXANTHONE B] | > 20 | > 20 | 17 | 28 | – | –
